From ChEMBL document CHEMBL1125540, “Antiviral and antitumor structure-activity relationship studies on tetracyclic eudistomines” (1992)
In brackets after ≈: the same amount, converted by molar mass.

Key:
Format in all cases: functional
Vero [1] = test: Evaluation for antiviral activity against Coxsackie virus B4 in Vero cell cultures (Concentration required to reduce virus-induced cytopathogenicity by 50%); conditions: Chlorocebus sabaeus
Method in brief: (§1)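 Vero cultures were infected with parainfluenza-3, reovirus-1, Sindbis, Coxsackie B4 or Semliki forest virus. Values are concentrations giving 50% reduction of virus-induced cytopathogenicity, or a microscopically detectable alteration of normal cell morphology for cytotoxicity. Each is the average of two separate experiments.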

Vero [2] = test: Evaluation in Vero cell cultures for cytotoxicity that is to cause microscopically detectable alteration of normal cell morphology; conditions: Chlorocebus sabaeus; method in brief: as §1
Influenza A virus = test: Concentration required to reduce influenza virus A (ishikawa) induced cytopathogenicity by 50%
Method in brief: (§2)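 Influenza A and B virus replication in MDCK cultures. Antiviral value is the concentration giving 50% reduction of virus-induced cytopathogenicity. Cytotoxicity is the concentration causing a microscopically detectable change in normal cell morphology.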

Vero [3] = test: Evaluation for antiviral activity against reo virus-1 in Vero cell cultures (Concentration required to reduce virus-induced cytopathogenicity by 50%); conditions: Chlorocebus sabaeus; method in brief: as §1
[4] = Evaluation for antiviral activity against herpes simplex virus-1(TK-) (B2006) in primary rabbit kidney cell cultures(PRK) (Concentration required to reduce virus-induced cytopathogenicity by 50%); conditions: Oryctolagus cuniculus
[5] = Evaluation in PRK cell cultures for cytotoxicity that is to cause microscopically detectable alteration of normal cell morphology; conditions: Oryctolagus cuniculus
[6] = Evaluation for antiviral activity against herpes simplex virus-2(196) in primary rabbit kidney cell cultures(PRK) (Concentration required to reduce virus-induced cytopathogenicity by 50%); conditions: Oryctolagus cuniculus
[7] = Evaluation for antiviral activity against vesicular stomatitis virus in primary rabbit kidney cell cultures(PRK) (Concentration required to reduce virus-induced cytopathogenicity by 50%); conditions: Oryctolagus cuniculus
HeLa [8] = test: Compound was evaluated for antiviral activity against respiratory syncitial virus (long) in HeLa cell cultures (Concentration required to reduce virus-induced cytopathogenicity by 50%); conditions: Homo sapiens
Method in brief: (§3)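 HeLa cultures were infected with respiratory syncytial, vesicular stomatitis, Coxsackie B4 or polio-1 virus. The antiviral end-point is 50% reduction of virus-induced cytopathogenicity. Cytotoxicity is the minimum concentration producing microscopically detectable alteration of normal cell morphology.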

[9] = Evaluation for antiviral activity against herpes simplex virus-2(Lyons) in primary rabbit kidney cell cultures(PRK) (Concentration required to reduce virus-induced cytopathogenicity by 50%); conditions: Oryctolagus cuniculus
[10] = Evaluated for antiviral activity against herpes simplex virus-1(KOS) in primary rabbit kidney cell cultures(PRK) (Concentration required to reduce virus-induced cytopathogenicity by 50%); conditions: Oryctolagus cuniculus
[11] = Evaluation for antiviral activity against herpes simplex virus-2(G) in primary rabbit kidney cell cultures(PRK) (Concentration required to reduce virus-induced cytopathogenicity by 50%); conditions: Oryctolagus cuniculus
HeLa [12] = test: Evaluation for antiviral activity against Coxsackie virus B4 in HeLa cell cultures (Concentration required to reduce virus-induced cytopathogenicity by 50%); conditions: Homo sapiens; method in brief: as §3
Vero [13] = test: Evaluation for antiviral activity against parainfluenza-3 virus in Vero cell cultures (Concentration required to reduce virus-induced cytopathogenicity by 50%); conditions: Chlorocebus sabaeus; method in brief: as §1
MOLT-4F = test: Inhibitory effect on the proliferation of human T-lymphoblast cells (Molt-4F); conditions: read-out: ID50 (the source's name)
Method in brief: (§4)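 Proliferation assay in murine leukemia L1210, human T-lymphoblast Molt-4F and human T-lymphocyte MT-4 cells. ID50 is the dose inhibiting tumor cell proliferation by 50%, expressed in μg/mL.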

HeLa [14] = test: Evaluation for antiviral activity against polio virus-1 in HeLa cell cultures (Concentration required to reduce virus-induced cytopathogenicity by 50%); conditions: Homo sapiens; method in brief: as §3
[15] = Evaluation for antiviral activity against herpes simplex virus-1 (McIntyre) in primary rabbit kidney cell cultures(PRK) (Concentration required to reduce virus-induced cytopathogenicity by 50%); conditions: Oryctolagus cuniculus
Vero [16] = test: Evaluation for antiviral activity against Sindbis virus in Vero cell cultures (Concentration required to reduce virus-induced cytopathogenicity by 50%); conditions: Chlorocebus sabaeus; method in brief: as §1
L1210 = test: Inhibitory effect on the proliferation of murine leukemia cells (L1210); conditions: Mus musculus, read-out: ID50 (the source's name); method in brief: as §4
[17] = Evaluation for antiviral activity against vaccinia virus in primary rabbit kidney cell cultures(PRK) (Concentration required to reduce virus-induced cytopathogenicity by 50%); conditions: Oryctolagus cuniculus
HeLa [18] = test: Evaluation for antiviral activity against vesicular stomatitis virus in HeLa cell cultures (Concentration required to reduce virus-induced cytopathogenicity by 50%); conditions: Homo sapiens; method in brief: as §3
HeLa [19] = test: Evaluation in HeLa cell cultures for cytotoxicity that is to cause microscopically detectable alteration of normal cell morphology; conditions: Homo sapiens; method in brief: as §3
Vero [20] = test: Evaluation for antiviral activity against forest virus in Vero cell cultures (Concentration required to reduce virus-induced cytopathogenicity by 50%); conditions: Chlorocebus sabaeus; method in brief: as §1
MT4 = test: Inhibitory effect on the proliferation of human T-lymphocyte (MT-4); conditions: read-out: ID50 (the source's name); method in brief: as §4
[21] = Evaluation for antiviral activity against herpes simplex virus-1(F) in primary rabbit kidney cell cultures(PRK) (Concentration required to reduce virus-induced cytopathogenicity by 50%); conditions: Oryctolagus cuniculus
Influenza B virus = test: Concentration required to reduce influenza virus B (singapore) induced cytopathogenicity by 50%; method in brief: as §2
MDCK = test: Compound was evaluated in MDCK cell cultures for cytotoxicity that is to cause microscopically detectable alteration of normal cell morphology; conditions: Canis lupus familiaris; method in brief: as §2

SMILES	MIC (Vero [1]) [mg/L]	MCC (Vero [2]) [µg/mL]	MIC (Vero [3]) [mg/L]	MIC [4] [mg/L]	MCC [5] [µg/mL]	MIC [6] [mg/L]	MIC [7] [mg/L]	MIC [9] [mg/L]	MIC [10] [mg/L]	MIC [11] [mg/L]	MIC (HeLa [12]) [mg/L]	MIC (Vero [13]) [mg/L]	MIC (HeLa [14]) [mg/L]	MIC [15] [mg/L]	MIC (Vero [16]) [mg/L]	MIC [17] [mg/L]	MIC (HeLa [18]) [mg/L]	MCC (HeLa [19]) [µg/mL]	MIC (Vero [20]) [mg/L]	MIC [21] [mg/L]	other results
N[C@@H]1CSCON2CCc3c([nH]c4ccccc34)[C@H]12	0.4 (≈ 1.45 µM)	> 4	0.4 (≈ 1.45 µM)	0.7 (≈ 2.54 µM)	> 10	0.2 (≈ 0.726 µM)	0.2 (≈ 0.726 µM)	0.07 (≈ 0.254 µM)	0.7 (≈ 2.54 µM)	0.2 (≈ 0.726 µM)	0.7 (≈ 2.54 µM)	0.2 (≈ 0.726 µM)	0.7 (≈ 2.54 µM)	0.2 (≈ 0.726 µM)	0.2 (≈ 0.726 µM)	0.1 (≈ 0.363 µM)	0.2 (≈ 0.726 µM)	> 4	0.2 (≈ 0.726 µM)	0.07 (≈ 0.254 µM)	MIC (Influenza A virus): 0.8 mg/L (≈ 2.91 µM); MIC (HeLa [8]): 0.8 mg/L (≈ 2.91 µM); IC50 (MOLT-4F): 0.12 mg/L (≈ 0.436 µM); IC50 (L1210): 0.11 mg/L (≈ 0.399 µM); IC50 (MT4): 0.075 mg/L (≈ 0.272 µM); MIC (Influenza B virus): 0.8 mg/L (≈ 2.91 µM); MCC (MDCK): 8 µg/mL
C[C@@H]1CSCON2CCc3c([nH]c4ccccc34)[C@H]12	20 (≈ 72.9 µM)	> 100	> 40		> 100		> 100		> 100	> 100	> 40	> 40	> 40		20 (≈ 72.9 µM)	> 100	> 40	40	> 40		
O=c1[nH]c(=O)n([C@H]2C[C@H](O)[C@@H](CO)O2)cc1/C=C/Br [BRIVUDINE]	> 400	> 400	> 400	150 (≈ 450 µM)	> 400	70 (≈ 210 µM)	> 200	70 (≈ 210 µM)		7 (≈ 21 µM)	> 400	> 400	> 400	0.02 (≈ 0.06 µM)	> 400	7 (≈ 21 µM)	> 400	> 400	> 400	0.02 (≈ 0.06 µM)	
COc1ccc2[nH]c3c(c2c1)CCN1OCSC[C@@H](N)[C@H]31	> 1	> 2.5	> 1	> 4	> 10	> 4	> 4	> 4	> 4	> 4	> 1	> 1	> 1	> 4	> 1	> 4	> 1	4	> 1	> 4	MIC (HeLa [8]): > 1.6 mg/L; IC50 (MOLT-4F): 0.94 mg/L (≈ 3.08 µM); IC50 (L1210): 6.54 mg/L (≈ 21.4 µM); IC50 (MT4): 1.99 mg/L (≈ 6.52 µM)
NC(=O)c1ncn([C@@H]2O[C@H](CO)[C@@H](O)[C@H]2O)n1 [RIBAVIRIN]	70 (≈ 287 µM)	> 400	70 (≈ 287 µM)	> 200	> 400	> 200	> 400	> 200	> 200	> 200	70 (≈ 287 µM)	20 (≈ 81.9 µM)	70 (≈ 287 µM)	> 200	40 (≈ 164 µM)	20 (≈ 81.9 µM)	20 (≈ 81.9 µM)	> 400	40 (≈ 164 µM)	> 200	MIC (Influenza A virus): 15 mg/L (≈ 61.4 µM); MIC (HeLa [8]): 3 mg/L (≈ 12.3 µM); MIC (Influenza B virus): 15 mg/L (≈ 61.4 µM); MCC (MDCK): > 200 µg/mL
COc1ccc2[nH]c3c(c2c1)CCN1OCSC[C@@H](N)[C@@H]31	0.07 (≈ 0.229 µM)	> 1	0.07 (≈ 0.229 µM)	0.04 (≈ 0.131 µM)	> 1	0.02 (≈ 0.0655 µM)	0.02 (≈ 0.0655 µM)	0.04 (≈ 0.131 µM)	0.045 (≈ 0.147 µM)	0.02 (≈ 0.0655 µM)	0.02 (≈ 0.0655 µM)		0.02 (≈ 0.0655 µM)	0.02 (≈ 0.0655 µM)	0.02 (≈ 0.0655 µM)	0.02 (≈ 0.0655 µM)	0.02 (≈ 0.0655 µM)	0.4	0.07 (≈ 0.229 µM)	0.07 (≈ 0.229 µM)	MIC (Influenza A virus): > 0.32 mg/L; MIC (HeLa [8]): 0.15 mg/L (≈ 0.491 µM); IC50 (MOLT-4F): 0.0062 mg/L (≈ 0.0203 µM); IC50 (L1210): 0.005 mg/L (≈ 0.0164 µM); IC50 (MT4): 0.005 mg/L (≈ 0.0164 µM); MIC (Influenza B virus): > 0.32 mg/L; MCC (MDCK): 0.8 µg/mL
